Screening results (PubChem BioAssay)
TAAR1 ag: human TAAR1 agonists, primary screen, Fluo-8 calcium fluorescence, CHO RD-HGA16 cells; Trace amine-associated receptor 1 (Homo sapiens), Q96RJ0; vehicle wells 0%, saturating PEA agonist 100%; activation, % at 3 µM; 360,000 tested, 0.99% active;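 active = activation above the mean activation of all test compounds in the run plus 3 SD, cut at about 38% in these data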
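Repeats: no replicates (n 1) | Material: CHO-derived RD-HGA16 cells with stable Gα16 and human TAAR1 | Technique: Kinetic Fluo-8 calcium fluorescence | Schedule: 17-24 h seeding, 75 min 37 °C dye, 30 min RT | Evaluation: % activation from peak over basal fluorescence ratio, DMSO-to-PEA scaled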
CHO parental Ca: ATP-evoked calcium signal inhibitors, parental CHO, primary screen, counter-screen for OX1R antagonist project, cell-based, fluorescence, Fluo-8 calcium dye | inhibition, % at 5.6 µM | parental CHO-K1, ATP-induced calcium, Fluo-8 fluorescence | 330,000 tested, 0.63% active;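 active = inhibition above that plate's mean sample inhibition plus 3 SD, cut at about 26% in these data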;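 also: 0% = ATP-challenged DMSO wells and 100% = DMSO wells without ATP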
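Assay system: parental CHO cells; Read-out basis: percent inhibition of ATP-evoked calcium rise, normalized to controls; Benchmarks: ATP and no-ATP DMSO wells; Compound dosing: single nominal dose of 5.6 µM per compound; Signal: Fluo-8 calcium dye fluorescence; Also added: ATP as calcium-mobilizing challenge; Repeats: singlicate.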
OX1R antag-1: antagonists of human orexin 1 receptor (OX1R) | OX1R-expressing cells, FRET antagonist read-out | inhibition, % at 6.6 µM | 330,000 tested, 1.8% active | Orexin/Hypocretin receptor type 1 (Homo sapiens), O43613 | AID 485270, 2010; in the data active = inhibition mostly above about 38%, no sharp cut-off; inactive = mostly below about 40%;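 also: 0% = agonist challenge alone and 100% = reference antagonist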
Target sequence (O43613 whole entry, looked up): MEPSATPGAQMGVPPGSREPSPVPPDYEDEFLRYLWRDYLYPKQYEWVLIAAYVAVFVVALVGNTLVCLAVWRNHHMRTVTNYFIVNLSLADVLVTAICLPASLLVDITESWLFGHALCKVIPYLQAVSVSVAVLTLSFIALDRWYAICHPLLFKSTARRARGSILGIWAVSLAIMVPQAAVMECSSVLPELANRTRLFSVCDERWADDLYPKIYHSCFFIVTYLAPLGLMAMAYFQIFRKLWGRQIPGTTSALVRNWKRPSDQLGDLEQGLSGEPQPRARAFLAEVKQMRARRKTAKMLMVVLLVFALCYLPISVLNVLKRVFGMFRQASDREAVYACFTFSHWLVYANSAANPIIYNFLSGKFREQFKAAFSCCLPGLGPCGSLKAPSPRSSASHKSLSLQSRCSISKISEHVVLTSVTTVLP
TAAR1 antag: human TAAR1 antagonists, primary screen, Fluo-8 calcium fluorescence, CHO RD-HGA16 cells; antagonist; inhibition, % at 3 µM; 360,000 tested, 1.5% active;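 active = inhibition above a per-plate cutoff, the mean inhibition of test compounds on that plate plus 3 SD, cut at about 49% in these data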;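 also: 0% = DMSO plus EC80 beta-PEA response and 100% = DMSO alone without agonist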
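System: RD-HGA16 CHO cells with stable hTAAR1 and Gα16 | Probe or stimulus: EC80 β-phenethylamine stimulus | Dosing: 3 µM, single point | Times: Dye loading 75 min at 37 °C, then 30 min room temperature | Measured by: Fluo-8 calcium-sensitive fluorescence | Read-out basis: % inhibition of agonist calcium response | Replicates: n of 1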
OX1R antag-2: OX1R (HCRTR1) antagonists, primary screen, fluorescence, CHO/OX1R cells, Fluo-8 calcium, orexin A; inhibition, % at 5 µM; Fluo-8 calcium fluorescence; 330,000 tested, 0.43% active; AID 434989, 2010;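 active = inhibition above its plate's threshold, mean inhibition of all tested compounds on the plate plus 3 SD, cut at about 37% in these data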;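 also: 0% = orexin A challenge wells and 100% = SB-334867-A antagonist wells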
Starred values were filed as active, the others as inactive; x = no result shown. Only some compounds are listed: those with a hit (about 4% of all), similar ones and a draw of the others.

SMILES	TAAR1 ag	CHO parental Ca	OX1R antag-1	TAAR1 antag	OX1R antag-2
CCc1c(C)nc2nc(SCc3ccccc3)[nH]n2c1=O	0	1	18	-9	-14
CSc1nc2ccc3nc(NC(=O)C4COc5ccccc5O4)sc3c2s1 (stereo not drawn)	1	-10	40	36	-19
O=C(COC(=O)c1ccccc1NCCO)NCc1cccs1	1	-6	11	-6	-20
CC1(C)Cc2c(sc(NC(=O)c3ccc(C(=O)c4ccccc4)cc3)c2C(N)=O)C(C)(C)N1	46*	29*	3	17	28
COC(=O)c1ccccc1S(=O)(=O)N1CCC(C(=O)OCC(=O)NCC(F)(F)F)CC1	1	15	5	-21	-10
CCC(C)(C)c1nnc(NC(=O)C2CC(=O)N(CCc3ccc(F)cc3)C2)s1 (stereo not drawn)	8	-13	14	-6	-8
O=C(Nc1ccc(F)cc1)c1ccc(S(=O)(=O)N2CCCC2)cc1	2	-2	6	10	6
COC(=O)c1ccc(NC(=O)Nc2ccc([N+](=O)[O-])cc2)cc1	10	67*	45	17	37*
Cc1onc(-c2ccccc2)c1C(=O)Nc1nc(-c2ccc(F)c(F)c2)cs1	39*	-22	18	-2	-36
Cc1cccc(N(C)Cc2nnc(-c3cccc(Br)c3)o2)c1	3	10	11	9	-23
COc1ccc(/C=C2\CCCc3c2nc2ccccc2c3C(=O)O)cc1OC	x	3	63*	x	7
Cc1ccc(NC(=O)/C=C/c2ccc(S(=O)(=O)N3CCOCC3)cc2)cc1S(=O)(=O)N(C)C	22	x	x	66*	x
COCCN1C(=O)CCC1(C)c1nnnn1-c1ccc2ccccc2c1 (stereo not drawn)	1	x	x	-4	x
O=C1NC[C@@H](c2ccccc2)OC(=O)[C@@H](Cc2ccc(F)cc2)C/C=C\C[C@@H]1CC(=O)N(CCO)Cc1ccccc1	38*	-19	12	69*	-11
CCOCCCNC(=O)C(Cc1ccccc1)NS(=O)(=O)c1cccc2nsnc12 (stereo not drawn)	14	-20	39	-11	-4
CCCc1ccc(C(=O)NNc2cccc(C)c2)cc1	0	-4	14	-11	5
Cc1ccsc1-c1nc(CSCC(=O)NCc2ccc3c(c2)OCO3)c(C)o1	-1	-12	40*	-6	-30
COc1cc(OC)cc(C(=O)N[C@H](C(=O)OCC(=O)c2ccc(C)c([N+](=O)[O-])c2)C(C)C)c1	2	-10	16	9	-19
COc1ccc(C2=C(N)c3ccccc3C2=O)cc1	x	3	45*	x	0
O=C(/C=C/c1cccs1)N1CCC2(CC1)Oc1ccc(Cl)cc1C(=O)C21CC(c2cccnc2)=NO1 (stereo not drawn)	20	-4	38	53*	-2
Cc1ccc(N(C)S(=O)(=O)c2cccc(C(=O)N(C)Cc3cnn(-c4ccccc4)c3)c2)cc1	-1	x	x	39	x
Cc1ccc(N(C(=O)c2csnn2)C(C(=O)NCc2ccccc2)c2cccnc2)cc1 (stereo not drawn)	-2	-32	21	0	-39
CCCNS(=O)(=O)c1cccc(C(=O)OCc2cc(=O)oc3cc(OC)ccc23)c1	9	26	47	52*	55*
Cc1cc(C)c(C)c(S(=O)(=O)NCC(=O)Nc2ccccc2F)c1C	1	x	x	-3	x
Cn1c(=O)cc2c3c(c(N4CCCCC4)ccc31)C(=O)c1ccccc1-2	0	-11	14	5	-26
SMILES	TAAR1 ag	CHO parental Ca	OX1R antag-1	TAAR1 antag	OX1R antag-2
COc1ccc(NS(=O)(=O)c2ccc(C(=O)NCC3(N4CCOCC4)CCCCC3)cc2)cc1	57*	-18	3	11	8
Cc1ccnn1CC(=O)N/N=C/c1ccc2c(c1)OCO2	1	-6	21	-10	-16
CCc1ccc(C(=O)COC(=O)CNC(=O)COc2ccccc2)cc1	1	-22	18	-25	-2
COc1cc(CCN(C(=O)c2cc3ccccc3[nH]2)C(C)c2nc3ccccc3[nH]2)cc(OC)c1 (stereo not drawn)	2	x	x	65*	x
CC(C)(C)[C@@H]1COC(=O)[C@H](Cc2ccc(F)cc2)CC/C=C\C[C@H](CC(=O)N(CCO)Cc2ccccc2)C(=O)N1	36	-3	30	56*	11
O=C(Cn1c(NCCCCl)nc2ccccc21)c1ccccc1	13	-12	2	3	-21
COc1cc(N2C[C@@]3(O)CC[C@@H](O)[C@@H](OC)[C@@H]3[C@@](C)(O)[C@@H]2CC=C(C)C)cc(OC)c1OC	1	x	x	1	x
Cc1ccc(S(=O)(=O)N2CCN(C(=O)Cc3ccc4c(c3)OCCO4)CC2)cc1C	7	-17	17	20	-19
O=C1N[C@H](Cc2ccccc2)COC(=O)[C@H](Cc2ccc(F)cc2)CC/C=C/C[C@@H]1CC(=O)N(CCO)Cc1ccccc1	44*	-16	11	64*	3
Cc1sc2nc(CN3CCOCC3)[nH]c(=S)c2c1C	5	-26	-17	-2	-31
CCN(CC)S(=O)(=O)c1ccc(C(=O)OCCNC(=O)c2cccnc2)cc1	0	-16	5	5	-14
CCn1cc(SCC(=O)N2CCc3ccccc32)c2ccccc21	-2	32*	36*	21	-25
N#C/C(=C\C=C\c1ccccc1)C(=O)Nc1ccccc1	26	-18	16	33	-19
CCNC(=O)O[C@@H]1C=C[C@@H](C#Cc2ccc(C(C)(C)C)cc2)O[C@@H]1COC(C)=O	0	x	x	2	x
COc1ccc(/C=N/Nc2ccc([N+](=O)[O-])cc2)cc1O	40*	7	1	23	4
O=[N+]([O-])c1cc(Cl)cc(C2=NCCN2)c1	6	-5	61*	-4	-7
CN(CC(=O)Nc1ccc(F)c(F)c1F)C(=O)c1cc(-c2ccncc2)nc2ccccc12	18	-29	20	36	-40
O=C(Nc1cccc(S(=O)(=O)NC2=NCCC2)c1)c1cc(-c2ccccn2)nc2ccccc12	12	-15	5	51*	-33
Cc1cc(C)nc(/N=C(\N)Nc2ccc(-c3ccccc3)cc2)n1	58*	24	15	64*	2
CN[C@@H](CO)C(=O)NC[C@H]1O[C@@H](n2cnc3c(N)ncnc32)[C@H](O)[C@@H]1O	5	x	x	-10	x
N#C/C(=C\c1coc2ccccc2c1=O)C(N)=S	6	-9	12	14	-4
O=C(C1=C(O)C(=O)N(c2nccs2)C1c1ccccc1)c1cc2ccccc2o1 (stereo not drawn)	5	38	6	-38	52*
O=C(Nc1c(Cl)ccc2nsnc12)c1ccc([N+](=O)[O-])o1	1	-6	57*	-2	2
